# Source: PMC5531262 (Messenger (Los Angeles, Calif. : Print), 2016)
# Several values for one entry are separate records, joined by “and”; a condition that tells them apart may be missing. Equal entries are not always repeated.
# Tests used:
# Type in all cases: biochemical, Lytechinus pictus
# [1] = test system: IP3-induced Ca^2+ release (IP3Rs); assay: IP3-induced Ca^2+ release in sea urchin egg homogenate
# How it was run: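 Lytechinus pictus egg homogenate (GluIM, pH 7.2, with ATP-regenerating system) diluted 20-fold over 3 h at 17°C to 2.5% v/v. Fluo-3 3 μM final, ex 506/em 526 nm, stirred cuvette. Test compound or DMSO preincubated 2 min, then sub-maximal IP3 chosen from a dose-response curve. Signal calibrated to [Ca2+] with 0.5 mM EGTA then 10 mM CaCl2. Sigmoidal fit; mean ± SEM, n = 4–7.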
# [2] = test system: cADPR-induced Ca^2+ release (RyRs); assay: cADPR-induced Ca^2+ release in sea urchin egg homogenate
# How it was run: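 Egg homogenate from Lytechinus pictus diluted 20-fold over 3 h at 17°C in GluIM with ATP regeneration; 3 μM Fluo-3 final, calibrated with EGTA/CaCl2. Test compound or DMSO preincubated 2 min before 0.3 μM cADPR (sub-maximal). For the time course, 30 μM test compound was preincubated 10–120 s. cADPR concentration-response was run after 2 min with 30 μM or DMSO. Sigmoidal fits; mean ± SEM, n = 4–9.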
# [3] = test system: caffeine-induced Ca^2+ release (RyRs); assay: caffeine-induced Ca^2+ release in sea urchin egg homogenate; conditions: 10 mM caffeine
# How it was run: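 Lytechinus pictus egg homogenate loaded with Ca2+ by 20-fold dilution over 3 h at 17°C in GluIM plus ATP-regenerating system; Fluo-3 3 μM final, stirred cuvette, ex 506/em 526 nm. Test compound preincubated 2 min, then 10 mM caffeine. Fluorescence converted to [Ca2+] using 0.5 mM EGTA and 10 mM CaCl2 for Fmin/Fmax. Sigmoidal concentration-response fit; mean ± SEM, n = 4–7.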
compound,measurement,setting,value
"O=P(O)(O)O[C@@H]1[C@H](O)[C@H](O)[C@@H](OP(=O)(O)O)[C@H](OP(=O)(O)O)[C@H]1O [IP3, inositol 1,4,5-trisphosphate]",raw control ∆[Ca^2+] with IP3,"[1]; sub-maximal IP3, no inhibitor",94 ± 1 nM
"c1ccc(CN(CCN(Cc2ccccn2)Cc2ccccn2)Cc2ccccn2)nc1 [TPEN, N,N,N’,N’- tetrakis(2-pyridylmethyl)ethylenediamine]",effect on cADPR-induced Ca^2+ release,"[2]; preincubation 2 minutes, then 0.3 μM cADPR, magnitude and kinetics",inhibited cADPR-induced Ca^2+ release
N=c1c2ncn3c2ncn1[C@@H]1O[C@H](COP(=O)(O)OP(=O)(O)OC[C@H]2O[C@@H]3[C@H](O)[C@@H]2O)[C@@H](O)[C@H]1O [cADPR],raw control response ∆[Ca^2+] with cADPR,"[2]; 0.3 μM cADPR, no inhibitor",72 ± 5 nM and 76 ± 4 nM and 72 ± 4 nM and 85 ± 3 nM and 75 ± 4 nM
same,EC50,"[2]; read-out: EC50 of cADPR for Ca^2+ release (concentration-response curve), sea urchin egg homogenate, Fig. 2b",~250 nM
Cn1c(=O)c2c(ncn2C)n(C)c1=O [caffeine],raw control ∆[Ca^2+] with caffeine,[3]; no inhibitor,80 ± 5 nM
COc1ccccc1OCCNCC(O)COc1cccc2[nH]c3ccccc3c12 (stereo not drawn) [carvedilol],inhibition of cADPR-induced Ca^2+ release (extent),"[2]; 0.3 μM cADPR, extent of inhibition at high carvedilol concentration",> 80%
same,time of preincubation to maximal suppression of cADPR-induced Ca^2+ release,"[2]; carvedilol 30 μM, no further inhibition at longer incubations",≤ 10 s
same,inhibition of caffeine-induced Ca^2+ release (extent),[3]; preincubation 2 minutes,> 80%
same,inhibition of IP3-induced Ca^2+ release (extent),"[1]; sub-maximal IP3, preincubation 2 minutes, Fig. 4",47%
